From ChEMBL document CHEMBL1130172, “Discovery of a novel class of substituted pyrrolooctahydroisoquinolines as potent and selective delta opioid agonists, based on an extension of the message-address concept” (J Med Chem, 1997)

Experiments:
[1] = tested on: Mus musculus; test: Antinociceptive activity in mouse abdominal constriction test after intracerebroventricular administration; format: functional, Abdomen
In short: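 Male Swiss mice (20-35 g); drug given icv by needle through the skull 1.5 mm right of bregma on the coronal suture (3.5 mm protrusion), 5 min before ip phenyl-p-benzoquinone (2 mg/kg, 10 mL/kg, at 37 °C).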

[2] = molecular target: T1, Delta-type opioid receptor (Mus musculus, UniProt P32300); test: In vitro agonist activity for Opioid receptor delta 1 was determined in a mouse vas deferens assay; format: functional, tissue-based
[3] = molecular target: Kappa-type opioid receptor (Mus musculus, UniProt P33534); test: Binding affinity against Opioid receptor kappa 1 using [3H]-U-69,593 as radioligand
In short: (§1)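 Whole-brain (minus cerebellum) membranes from male CD-1 mice in 50 mM Tris-HCl pH 7.4, preincubated 45 min at 37 °C. μ labelled with 0.7 nM [3H]DAMGO, κ with 1.2 nM [3H]U69593 (PEI-presoaked filters); 50 min at 25 °C in triplicate; nonspecific with 10 μM naloxone. IC50 by nonlinear regression, Ki by Cheng–Prusoff; mean ± SEM, n=3 unless stated.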

[4] = molecular target: T1, Delta-type opioid receptor; test: In vitro antagonist activity against Opioid receptor delta 1 in the presence of 30 nM naltrindole, in a mouse vas deferens assay; format: functional, tissue-based
[5] = molecular target: Mu-type opioid receptor (Mus musculus, UniProt P42866); test: Binding affinity against Opioid receptor mu 1 using [3H][D-Ala2, MePhe4, Gly-ol5]-enkephalin as radioligand; in short: as §1
[6] = molecular target: T1, Delta-type opioid receptor; test: Binding affinity against Opioid receptor delta 1 using [3H][D-Ala2, D-Leu5]-enkephalin as radioligand
[7] = species on record: Mus musculus; test: Selectivity ratio of the affinity for kappa and delta opioid receptors (Ki kappa/Ki delta)
In short: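 Ratios of Ki values: δ Ki from [3H]DADLE (1 nM) on NG108-15 membranes; μ Ki from [3H]DAMGO (0.7 nM) and κ Ki from [3H]U69593 (1.2 nM) on mouse brain membranes; all 25 °C competition assays with Ki derived by Cheng–Prusoff.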

[8] = molecular target: T1, Delta-type opioid receptor; test: Inv itro antagonist activity against Opioid receptor delta 1 in the presence of 30 nM naltrindole, in a mouse vas deferens assay; format: functional, tissue-based
In short: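 Isolated vasa deferentia from CD-1 mice (25–35 g) held in Mg2+-free Krebs buffer, oxygenated with 95% O2/5% CO2, at 37 °C. Electrical field stimulation: 50 ms trains of 2 ms pulses at 50 Hz, 60–70 V maximal, trains at 0.1 Hz. Agonist concentration–response curves built cumulatively in the presence of 30 nM naltrindole.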

T1 sequence (P32300 whole entry): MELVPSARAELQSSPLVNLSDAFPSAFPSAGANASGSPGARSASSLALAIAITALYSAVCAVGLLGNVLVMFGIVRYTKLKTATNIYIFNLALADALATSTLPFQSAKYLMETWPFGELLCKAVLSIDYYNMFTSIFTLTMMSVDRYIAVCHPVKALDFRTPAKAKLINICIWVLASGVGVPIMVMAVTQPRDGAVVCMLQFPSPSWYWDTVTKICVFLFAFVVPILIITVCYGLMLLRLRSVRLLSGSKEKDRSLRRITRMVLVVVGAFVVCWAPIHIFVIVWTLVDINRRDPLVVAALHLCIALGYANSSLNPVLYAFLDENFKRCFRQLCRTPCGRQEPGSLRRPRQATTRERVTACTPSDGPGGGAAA
Mu-type opioid receptor, sequence (P42866 whole entry): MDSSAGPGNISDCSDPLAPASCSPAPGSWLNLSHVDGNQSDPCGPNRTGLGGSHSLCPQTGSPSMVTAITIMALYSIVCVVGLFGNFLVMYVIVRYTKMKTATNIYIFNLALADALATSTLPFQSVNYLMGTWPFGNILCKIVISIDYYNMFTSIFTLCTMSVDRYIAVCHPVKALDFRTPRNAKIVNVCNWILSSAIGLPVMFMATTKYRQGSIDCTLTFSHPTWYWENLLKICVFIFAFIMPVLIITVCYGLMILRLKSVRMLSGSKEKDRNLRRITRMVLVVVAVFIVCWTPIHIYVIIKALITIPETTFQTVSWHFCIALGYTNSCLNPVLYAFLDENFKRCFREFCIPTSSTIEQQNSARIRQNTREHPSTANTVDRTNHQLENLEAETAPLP
Kappa-type opioid receptor, sequence (P33534 whole entry): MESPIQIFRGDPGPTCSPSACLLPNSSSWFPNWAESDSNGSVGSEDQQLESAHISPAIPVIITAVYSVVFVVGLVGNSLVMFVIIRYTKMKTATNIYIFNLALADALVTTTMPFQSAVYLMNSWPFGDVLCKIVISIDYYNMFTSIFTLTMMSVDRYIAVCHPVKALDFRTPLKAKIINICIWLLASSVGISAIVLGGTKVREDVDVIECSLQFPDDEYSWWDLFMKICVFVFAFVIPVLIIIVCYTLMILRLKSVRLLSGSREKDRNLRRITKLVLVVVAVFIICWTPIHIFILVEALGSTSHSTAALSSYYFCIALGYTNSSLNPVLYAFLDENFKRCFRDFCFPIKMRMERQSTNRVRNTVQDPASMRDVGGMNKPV

SMILES	Ki [3]	Ki [5]	Ki [6]	Selectivity ratio [7]	further results
CCN1CC[C@]2(c3cccc(O)c3)Cc3[nH]c(C(=O)N(CC)CC)c(C)c3C[C@H]2C1 (racemic) [listing 1 of 2 here]	1300 nM	407 nM	1.9 nM	–	ED50 [1]: 1.6 ug mouse-1; IC50 [2]: 34 nM; IC50 [4]: 330 nM
C=CCN1C[C@H](C)N([C@H](c2ccc(C(=O)N(CC)CC)cc2)c2cccc(OC)c2)C[C@H]1C [SNC-80]	1350 nM	1300 nM	–	–	–
CCN1CC[C@]2(c3cccc(O)c3)Cc3[nH]c(C(=O)N(CC)CC)c(C)c3C[C@H]2C1 (racemic) [listing 2 of 2 here]	–	–	–	690	–
CCN1CC[C@]2(c3cccc(O)c3)Cc3[nH]c(C(=O)N(CC)CC)c(C)c3C[C@H]2C1 (stereo in doubt; (+)-5b) [listing 1 of 2 here]	–	–	–	2	–
CCN1CC[C@]2(c3cccc(O)c3)Cc3[nH]c4ccccc4c3C[C@H]2C1 (stereo in doubt; (+)-3) [listing 1 of 2 here]	771 nM	2620 nM	2.2 nM	–	–
Oc1ccc2c3c1O[C@H]1c4[nH]c5ccccc5c4C[C@@]4(O)[C@@H](C2)N(CC2CC2)CC[C@]314 [NALTRINDOLE]	9.5 nM	15 nM	0.5 nM	20	–
CCN1CC[C@]2(c3cccc(O)c3)Cc3[nH]c(C(=O)N(CC)CC)c(C)c3C[C@H]2C1 (stereo in doubt; (-)-5b) [listing 1 of 2 here]	–	–	–	1480	–
CCN1CC[C@]2(c3cccc(O)c3)Cc3[nH]c4ccccc4c3C[C@H]2C1 (stereo in doubt; (-)-3) [listing 1 of 2 here]	–	–	–	0.1	–
CCN1CC[C@]2(c3cccc(O)c3)Cc3[nH]c4ccccc4c3C[C@H]2C1 (stereo in doubt; (-)-3) [listing 2 of 2 here]	167 nM	1630 nM	1970 nM	–	–
CCN1CC[C@]2(c3cccc(O)c3)Cc3[nH]c4ccccc4c3C[C@H]2C1 (racemic) [listing 1 of 2 here]	334 nM	2090 nM	7.1 nM	–	–
CN1CC[C@]23c4c5ccc(O)c4O[C@H]2c2[nH]c4ccccc4c2C[C@@]3(O)[C@H]1C5 [OXYMORPHINDOLE]	77 nM	661 nM	0.8 nM	90	–
CCN1CC[C@]2(c3cccc(O)c3)Cc3[nH]c4ccccc4c3C[C@H]2C1 (stereo in doubt; (+)-3) [listing 2 of 2 here]	–	–	–	350	–
CCN1CC[C@]2(c3cccc(O)c3)Cc3[nH]c(C(=O)N(CC)CC)c(C)c3C[C@H]2C1 (stereo in doubt; (-)-5b) [listing 2 of 2 here]	1340 nM	129 nM	0.9 nM	–	IC50 [8]: 462 nM; IC50 [2]: 26 nM
CCN1CC[C@]2(c3cccc(O)c3)Cc3[nH]c(C(=O)N(CC)CC)c(C)c3C[C@H]2C1 (stereo in doubt; (+)-5b) [listing 2 of 2 here]	6000 nM	> 5000 nM	3540 nM	–	–
CCN(CC)C(=O)c1[nH]c2c(c1C)C[C@H]1CN(C)CC[C@]1(c1cccc(O)c1)C2 (racemic)	500 nM	93 nM	2.1 nM	240	–
CCN(CC)C(=O)c1[nH]c2c(c1C)C[C@H]1CN(CC3CC3)CC[C@]1(c1cccc(O)c1)C2 (racemic)	63.1 nM	14.1 nM	1.7 nM	37	–
CCN1CC[C@]2(c3cccc(O)c3)Cc3[nH]c4ccccc4c3C[C@H]2C1 (racemic) [listing 2 of 2 here]	–	–	–	50	–
